Data published in ChEMBL document CHEMBL1148671, “Synthesis and antibacterial activity of C12 des-methyl ketolides” (2006).
Converted amounts (≈) assume the structure as drawn.

Legend:
Assay type in all cases: functional
Haemophilus influenzae [1] = experiment: Antibacterial activity against Haemophilus influenzae 2762 by broth microdilution method
Procedure, shortened: (§1)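 In vitro activity was read as the minimum inhibitory concentration (MIC) by broth microdilution and reported in μg/mL. The S. pneumoniae panel included erythromycin-resistant strains carrying mef or erm genes. Telithromycin and clarithromycin were run as comparators in every assay.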

Staphylococcus aureus [2] = experiment: Antibacterial activity against Staphylococcus aureus 33591 by broth microdilution method; procedure, shortened: as §1
Streptococcus pneumoniae [3] = experiment: Antibacterial activity against erythromycin-resistant Streptococcus pneumoniae mef 5654 by broth microdilution method
Enterococcus faecalis [4] = experiment: Antibacterial activity against Enterococcus faecalis 29212 by broth microdilution method; procedure, shortened: as §1
Streptococcus pyogenes = experiment: Antibacterial activity against Streptococcus pyogenes 8668 by broth microdilution method; procedure, shortened: as §1
[5] = tested on: Staphylococcus epidermidis; experiment: Antibacterial activity against Staphylococcus epidermidis 14990 by broth microdilution method; procedure, shortened: as §1
Haemophilus influenzae [6] = experiment: Antibacterial activity against Haemophilus influenzae 49247 by broth microdilution method; procedure, shortened: as §1
Staphylococcus aureus [7] = experiment: Antibacterial activity against Staphylococcus aureus 29213 by broth microdilution method; settings: ATCC29213; procedure, shortened: as §1
Streptococcus pneumoniae [8] = experiment: Antibacterial activity against erythromycin-resistant Streptococcus pneumoniae erm 6849 by broth microdilution method
Streptococcus pneumoniae [9] = experiment: Antibacterial activity against Streptococcus pneumoniae 280-962 by broth microdilution method; procedure, shortened: as §1
Streptococcus pneumoniae [10] = experiment: Antibacterial activity against Streptococcus pneumoniae 297-749 by broth microdilution method; procedure, shortened: as §1
Enterococcus faecalis [11] = experiment: Antibacterial activity against Enterococcus faecalis bc11148-2 by broth microdilution method; procedure, shortened: as §1
Streptococcus pneumoniae [12] = experiment: Antibacterial activity against Streptococcus pneumoniae 49619 by broth microdilution method; procedure, shortened: as §1
[13] = tested on: Staphylococcus epidermidis; experiment: Antibacterial activity against Staphylococcus epidermidis f50654 by broth microdilution method; procedure, shortened: as §1
Streptococcus pneumoniae [14] = experiment: Antibacterial activity against erythromycin-resistant Streptococcus pneumoniae mef S 3427 by broth microdilution method

For `CC[C@H]1OC(=O)[C@H](C)C(=O)[C@H](C)[C@@H](O[C@@H]2O[C@H](C)C[C@H](N(C)C)[C@H]2O)[C@](C)(OC)C[C@@H](C)C(=O)[C@H](C)[C@@H]2[C@@H]1OC(=O)N2CCCCn1ccc2ncccc21`, the MIC (Haemophilus influenzae [1]) was 0.78 µg/mL (≈ 1.01 µM), the MIC (Staphylococcus aureus [2]) was > 50 µg/mL and the MIC (Streptococcus pneumoniae [3]) was 0.2 µg/mL (≈ 0.259 µM). For the same compound, the MIC (Enterococcus faecalis [4]) was 0.1 µg/mL (≈ 0.13 µM), the MIC (Streptococcus pyogenes) was ≤ 0.05 µg/mL and the MIC [5] was 0.4 µg/mL (≈ 0.519 µM). For the same compound, the MIC (Haemophilus influenzae [6]) was 1.56 µg/mL (≈ 2.02 µM), the MIC (Staphylococcus aureus [7]) was 0.2 µg/mL (≈ 0.259 µM) and the MIC (Streptococcus pneumoniae [8]) was 0.2 µg/mL (≈ 0.259 µM). For the same compound, the MIC (Streptococcus pneumoniae [9]) was ≤ 0.05 µg/mL, the MIC (Streptococcus pneumoniae [10]) was ≤ 0.05 µg/mL and the MIC (Enterococcus faecalis [11]) was 6.25 µg/mL (≈ 8.11 µM). For the same compound, the MIC (Streptococcus pneumoniae [12]) was ≤ 0.05 µg/mL and the MIC [13] was 0.4 µg/mL (≈ 0.519 µM).

With `CC[C@H]1OC(=O)[C@H](C)C(=O)[C@H](C)[C@@H](O[C@@H]2O[C@H](C)C[C@H](N(C)C)[C@H]2O)[C@](C)(OC)C[C@@H](C)C(=O)[C@H](C)[C@@H]2[C@@H]1OC(=O)N2CCCCc1cnc2ccccc2c1` the MIC (Haemophilus influenzae [1]) was 1.56 µg/mL (≈ 1.99 µM), the MIC (Staphylococcus aureus [2]) was > 50 µg/mL and the MIC (Streptococcus pneumoniae [3]) was 0.2 µg/mL (≈ 0.256 µM). The MIC (Enterococcus faecalis [4]) was 0.1 µg/mL (≈ 0.128 µM), the MIC (Streptococcus pyogenes) was ≤ 0.05 µg/mL and the MIC [5] was 0.2 µg/mL (≈ 0.256 µM). The MIC (Haemophilus influenzae [6]) was 6.25 µg/mL (≈ 7.99 µM), the MIC (Staphylococcus aureus [7]) was 0.4 µg/mL (≈ 0.512 µM) and the MIC (Streptococcus pneumoniae [8]) was 0.4 µg/mL (≈ 0.512 µM). The MIC (Streptococcus pneumoniae [9]) was ≤ 0.05 µg/mL, the MIC (Streptococcus pneumoniae [10]) was ≤ 0.05 µg/mL and the MIC (Enterococcus faecalis [11]) was 12.5 µg/mL (≈ 16 µM). The MIC (Streptococcus pneumoniae [14]) was 0.1 µg/mL (≈ 0.128 µM), the MIC (Streptococcus pneumoniae [12]) was ≤ 0.05 µg/mL and the MIC [13] was 0.4 µg/mL (≈ 0.512 µM).

With `CC[C@H]1OC(=O)[C@H](C)C(=O)[C@H](C)[C@@H](O[C@@H]2O[C@H](C)C[C@H](N(C)C)[C@H]2O)[C@](C)(OC)C[C@@H](C)C(=O)[C@H](C)[C@@H]2[C@@H]1OC(=O)N2CCCCn1ccc2c(N)cccc21` the MIC (Haemophilus influenzae [1]) was 1.56 µg/mL (≈ 1.99 µM), the MIC (Staphylococcus aureus [2]) was > 50 µg/mL and the MIC (Streptococcus pneumoniae [3]) was 0.78 µg/mL (≈ 0.994 µM). The MIC (Enterococcus faecalis [4]) was ≤ 0.05 µg/mL, the MIC (Streptococcus pyogenes) was ≤ 0.05 µg/mL and the MIC [5] was 0.4 µg/mL (≈ 0.51 µM). For the same compound, the MIC (Haemophilus influenzae [6]) was 3.13 µg/mL (≈ 3.99 µM), the MIC (Staphylococcus aureus [7]) was 0.2 µg/mL (≈ 0.255 µM) and the MIC (Streptococcus pneumoniae [8]) was 25 µg/mL (≈ 31.8 µM). For the same compound, the MIC (Streptococcus pneumoniae [9]) was ≤ 0.05 µg/mL, the MIC (Streptococcus pneumoniae [10]) was ≤ 0.05 µg/mL and the MIC (Enterococcus faecalis [11]) was 6.25 µg/mL (≈ 7.96 µM). It also gave an MIC (Streptococcus pneumoniae [12]) of 0.1 µg/mL (≈ 0.127 µM) and an MIC [13] of 0.78 µg/mL (≈ 0.994 µM).

With `CC[C@H]1OC(=O)[C@H](C)C(=O)[C@H](C)[C@@H](O[C@@H]2O[C@H](C)C[C@H](N(C)C)[C@H]2O)[C@](C)(OC)C[C@@H](C)C(=O)[C@H](C)[C@@H]2[C@@H]1OC(=O)N2CCCCc1ncc(-c2ccccc2)s1` the MIC (Haemophilus influenzae [1]) was 3.13 µg/mL (≈ 3.84 µM), the MIC (Staphylococcus aureus [2]) was > 50 µg/mL and the MIC (Streptococcus pneumoniae [3]) was 1.56 µg/mL (≈ 1.92 µM). For the same compound, the MIC (Enterococcus faecalis [4]) was 0.4 µg/mL (≈ 0.491 µM), the MIC (Streptococcus pyogenes) was 0.2 µg/mL (≈ 0.246 µM) and the MIC [5] was 0.78 µg/mL (≈ 0.958 µM). It also gave an MIC (Haemophilus influenzae [6]) of 12.5 µg/mL (≈ 15.4 µM), an MIC (Staphylococcus aureus [7]) of 0.78 µg/mL (≈ 0.958 µM) and an MIC (Streptococcus pneumoniae [8]) of 25 µg/mL (≈ 30.7 µM). The MIC (Streptococcus pneumoniae [9]) was ≤ 0.05 µg/mL, the MIC (Streptococcus pneumoniae [10]) was ≤ 0.05 µg/mL and the MIC (Enterococcus faecalis [11]) was 6.25 µg/mL (≈ 7.68 µM). For the same compound, the MIC (Streptococcus pneumoniae [14]) was 0.1 µg/mL (≈ 0.123 µM), the MIC (Streptococcus pneumoniae [12]) was ≤ 0.05 µg/mL and the MIC [13] was 0.4 µg/mL (≈ 0.491 µM).

`CC[C@H]1OC(=O)[C@H](C)C(=O)[C@H](C)[C@@H](O[C@@H]2O[C@H](C)C[C@H](N(C)C)[C@H]2O)[C@](C)(OC)C[C@@H](C)C(=O)[C@H](C)[C@@H]2[C@@H]1OC(=O)N2CCCCc1ccc2ccccc2n1` was tested, and the MIC (Staphylococcus aureus [2]) was > 50 µg/mL, the MIC (Streptococcus pneumoniae [3]) was 0.2 µg/mL (≈ 0.256 µM) and the MIC (Enterococcus faecalis [4]) was ≤ 0.05 µg/mL. The MIC (Streptococcus pyogenes) was ≤ 0.05 µg/mL, the MIC [5] was 0.2 µg/mL (≈ 0.256 µM) and the MIC (Haemophilus influenzae [6]) was 3.13 µg/mL (≈ 4 µM). For the same compound, the MIC (Staphylococcus aureus [7]) was 0.4 µg/mL (≈ 0.512 µM), the MIC (Streptococcus pneumoniae [8]) was 25 µg/mL (≈ 32 µM) and the MIC (Streptococcus pneumoniae [9]) was ≤ 0.05 µg/mL. The MIC (Streptococcus pneumoniae [10]) was ≤ 0.05 µg/mL, the MIC (Enterococcus faecalis [11]) was 3.13 µg/mL (≈ 4 µM) and the MIC (Streptococcus pneumoniae [12]) was ≤ 0.05 µg/mL. For the same compound, the MIC [13] was 0.2 µg/mL (≈ 0.256 µM).

With `CC[C@H]1OC(=O)[C@H](C)C(=O)[C@H](C)[C@@H](O[C@@H]2O[C@H](C)C[C@H](N(C)C)[C@H]2O)[C@](C)(OC)C[C@@H](C)C(=O)[C@H](C)[C@@H]2[C@@H]1OC(=O)N2CCCCn1cnc(-c2ccccc2)c1` the MIC (Staphylococcus aureus [2]) was > 50 µg/mL, the MIC (Streptococcus pneumoniae [3]) was 0.2 µg/mL (≈ 0.251 µM) and the MIC (Enterococcus faecalis [4]) was 0.1 µg/mL (≈ 0.125 µM). For the same compound, the MIC (Streptococcus pyogenes) was ≤ 0.05 µg/mL, the MIC [5] was 0.1 µg/mL (≈ 0.125 µM) and the MIC (Haemophilus influenzae [6]) was 3.13 µg/mL (≈ 3.93 µM). For the same compound, the MIC (Staphylococcus aureus [7]) was 0.2 µg/mL (≈ 0.251 µM), the MIC (Streptococcus pneumoniae [8]) was 0.78 µg/mL (≈ 0.979 µM) and the MIC (Streptococcus pneumoniae [9]) was ≤ 0.05 µg/mL. The MIC (Streptococcus pneumoniae [10]) was ≤ 0.05 µg/mL, the MIC (Enterococcus faecalis [11]) was > 50 µg/mL and the MIC (Streptococcus pneumoniae [12]) was ≤ 0.05 µg/mL. For the same compound, the MIC [13] was 0.2 µg/mL (≈ 0.251 µM).

`CC[C@H]1OC(=O)[C@H](C)C(=O)[C@H](C)[C@@H](O[C@@H]2O[C@H](C)C[C@H](N(C)C)[C@H]2O)[C@](C)(OC)C[C@@H](C)C(=O)[C@H](C)[C@@H]2[C@@H]1OC(=O)N2CCCCn1cnc2cccnc21` was tested, and the MIC (Staphylococcus aureus [2]) was > 50 µg/mL, the MIC (Streptococcus pneumoniae [3]) was 0.78 µg/mL (≈ 1.01 µM) and the MIC (Enterococcus faecalis [4]) was ≤ 0.05 µg/mL. The MIC (Streptococcus pyogenes) was ≤ 0.05 µg/mL, the MIC [5] was 0.2 µg/mL (≈ 0.259 µM) and the MIC (Haemophilus influenzae [6]) was 3.13 µg/mL (≈ 4.05 µM). The MIC (Staphylococcus aureus [7]) was 0.2 µg/mL (≈ 0.259 µM), the MIC (Streptococcus pneumoniae [8]) was 0.78 µg/mL (≈ 1.01 µM) and the MIC (Streptococcus pneumoniae [9]) was ≤ 0.05 µg/mL. The MIC (Streptococcus pneumoniae [10]) was ≤ 0.05 µg/mL, the MIC (Enterococcus faecalis [11]) was 50 µg/mL (≈ 64.8 µM) and the MIC (Streptococcus pneumoniae [12]) was ≤ 0.05 µg/mL. It also gave an MIC [13] of 0.4 µg/mL (≈ 0.518 µM).

For `CC[C@H]1OC(=O)[C@H](C)C(=O)[C@H](C)[C@@H](O[C@@H]2O[C@H](C)C[C@H](N(C)C)[C@H]2O)[C@](C)(OC)C[C@@H](C)C(=O)[C@H](C)[C@@H]2[C@@H]1OC(=O)N2CCCCn1ccc2ccccc21`, the MIC (Staphylococcus aureus [2]) was > 50 µg/mL, the MIC (Streptococcus pneumoniae [3]) was 0.2 µg/mL (≈ 0.26 µM) and the MIC (Enterococcus faecalis [4]) was 0.1 µg/mL (≈ 0.13 µM). The MIC (Streptococcus pyogenes) was ≤ 0.05 µg/mL, the MIC [5] was 0.2 µg/mL (≈ 0.26 µM) and the MIC (Haemophilus influenzae [6]) was 6.25 µg/mL (≈ 8.12 µM). The MIC (Staphylococcus aureus [7]) was 0.4 µg/mL (≈ 0.519 µM), the MIC (Streptococcus pneumoniae [8]) was 6.25 µg/mL (≈ 8.12 µM) and the MIC (Streptococcus pneumoniae [9]) was ≤ 0.05 µg/mL. For the same compound, the MIC (Streptococcus pneumoniae [10]) was ≤ 0.05 µg/mL, the MIC (Enterococcus faecalis [11]) was > 50 µg/mL and the MIC (Streptococcus pneumoniae [12]) was ≤ 0.05 µg/mL. It also gave an MIC [13] of 0.4 µg/mL (≈ 0.519 µM).
